Here are results for three molecules from paper PMC2649974 (Proteins, 2009).

Test [1] has as its target T1, human PMK (Homo sapiens, UniProt Q15126).
T1 sequence (Q15126 1-192): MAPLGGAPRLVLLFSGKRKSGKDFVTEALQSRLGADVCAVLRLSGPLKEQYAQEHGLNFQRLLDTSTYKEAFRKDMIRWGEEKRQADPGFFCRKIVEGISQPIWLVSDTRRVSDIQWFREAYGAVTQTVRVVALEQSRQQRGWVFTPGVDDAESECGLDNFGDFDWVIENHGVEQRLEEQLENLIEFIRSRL
It counts as binding. As to conditions: for Kd: read-out: Kd in all complexes, binary and ternary complexes, NMR, pH 6.5, 25 °C. A digest of the protocol:
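Uniformly 15N-labelled His6-tagged human PMK from E. coli BL21(DE3) Rosetta, Ni-purified. Held at 400-600 μM in 20 mM KH2PO4, 5 mM DTT, 10% D2O, 0.02% NaN3, pH 6.5, 25 °C. Mg-ADP (1:1 MgCl2) or M5P added in 100 μM steps to saturation, in either order. Fast-exchange 1H/15N shifts (15N scaled by 6.51) were fitted to a quadratic with total protein and ligand.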

The target of test [2] is T1, human PMK. As to conditions: previously reported Km values; cited from earlier work.

Structures are written as SMILES.

With `Nc1ncnc2c1ncn2[C@@H]1O[C@H](COP(=O)(O)OP(=O)(O)O)[C@@H](O)[C@H]1O` [Mg-ADP, ADP], the Kd (commonly a measure of binding affinity in units of concentration) in test [1] fell in the range of 6 to 60 µM. Further, the Km (usually the concentration of substrate that gives half-maximal velocity) in test [2] was 47 ± 5 µM.

`C[C@@](O)(CCOP(=O)(O)O)CC(=O)O` [M5P, mevalonate 5-phosphate]: in test [1], the dissociation constant Kd lay in the range of 6 to 60 µM. In addition, the Michaelis constant (Km) in test [2] was 34 ± 3 µM.

Regarding `Nc1ncnc2c1ncn2[C@@H]1O[C@H](COP(=O)(O)OP(=O)(O)NP(=O)(O)O)[C@@H](O)[C@H]1O` [AMP-PNP], in test [1] (compared to ATP or ADP, HSQC titration onto Apo-PMK), the “binding to PMK (in words)” value is reported as “binds only weakly”.
